A selection: hits, their analogues and other compounds. The true share with any hit is near 0.79%.
DTT redox prof – compounds producing H2O2 with reducing agent – biochemical, NIH compound library profiling, artefact control for MLSCN library redox annotation, primary screen. DTT-dependent redox cycling H2O2, phenol red/HRP absorbance; 100% = 100 µM peroxide control, 0% = buffer. activation, % at 10 µM. hit rate 0.03% among 200,000. AID 878, 2007;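 active = activation of at least 50% relative to the plate's high and low controls in the primary single-dose screen; inactive = activation below 50%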;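 note: compound incubated with DTT at 0.8 mM final as the reducing agent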
TNAP inh noacc – human TNAP enzyme inhibitors, primary screen, biochemical, luminescent, no phosphate acceptor, uHTS; AID 1012, 2008; hit rate 0.26% among 200,000; purified TNAP, CDP-star luminescence, 30 min; Alkaline phosphatase, tissue-nonspecific isozyme (Homo sapiens), P05186; inhibition, % at 20 µM;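 active = tissue-nonspecific alkaline phosphatase inhibition above about 50% at 20 µM in the single-dose screen, limit read from the data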
TNAP inh hi DEA – human TNAP enzyme inhibitors, primary screen, biochemical, luminescent, high phosphate acceptor level, uHTS; AID 1135, 2008; hit rate 0.03% among 200,000; purified TNAP, CDP-star luminescence, 1 M DEA; inhibition, % at 20 µM;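 active = over 50% inhibition of tissue-nonspecific alkaline phosphatase at 20 µM in the single-dose screen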
TNAP act hiacc – TNAP activators at high phosphate acceptor level, primary screen, biochemical, luminescence, uHTS; Alkaline phosphatase, tissue-nonspecific isozyme (Homo sapiens), P05186; purified TNAP, CDP-star luminescence, 1 M DEA, 30 min; active compounds read high; 0 = EDTA background, 1 = DMSO-only activity; 200,000 tested, under 10 active; activation factor at 20 µM;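 active = activation factor at least 2 at 20 µM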
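Test system – human TNAP · Doses – 20 µM single point · Incubation – 30 min, room temperature · Signal – luminescent substrate turnover signal · Read-out basis – activation factor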
G6PDH CS – L. mesenteroides G6PDH inhibitors, counter-screen for G6PDH-coupled screening assays, biochemical, Leuconostoc mesenteroides enzyme | Purified L. mesenteroides G6PDH, diaphorase/resazurin coupled fluorescence, 45 min | hit rate 0.12% among 200,000 | inhibition, % at 5 µM | AID 1020, 2008 | glucose-6-phosphate dehydrogenase [Leuconostoc mesenteroides]; in the data active = inhibition above about 50%
p97 inhibitor – inhibitors of human p97 ATPase, primary screen, biochemical; recombinant p97 ATPase, Kinase-Glo ATP luminescence, 3 h; inhibition, % at 8 µM; hit rate 0.42% among 220,000; AID 1481, 2009; in the data active = inhibition above about 15%
Target sequence (P55072 whole entry, looked up): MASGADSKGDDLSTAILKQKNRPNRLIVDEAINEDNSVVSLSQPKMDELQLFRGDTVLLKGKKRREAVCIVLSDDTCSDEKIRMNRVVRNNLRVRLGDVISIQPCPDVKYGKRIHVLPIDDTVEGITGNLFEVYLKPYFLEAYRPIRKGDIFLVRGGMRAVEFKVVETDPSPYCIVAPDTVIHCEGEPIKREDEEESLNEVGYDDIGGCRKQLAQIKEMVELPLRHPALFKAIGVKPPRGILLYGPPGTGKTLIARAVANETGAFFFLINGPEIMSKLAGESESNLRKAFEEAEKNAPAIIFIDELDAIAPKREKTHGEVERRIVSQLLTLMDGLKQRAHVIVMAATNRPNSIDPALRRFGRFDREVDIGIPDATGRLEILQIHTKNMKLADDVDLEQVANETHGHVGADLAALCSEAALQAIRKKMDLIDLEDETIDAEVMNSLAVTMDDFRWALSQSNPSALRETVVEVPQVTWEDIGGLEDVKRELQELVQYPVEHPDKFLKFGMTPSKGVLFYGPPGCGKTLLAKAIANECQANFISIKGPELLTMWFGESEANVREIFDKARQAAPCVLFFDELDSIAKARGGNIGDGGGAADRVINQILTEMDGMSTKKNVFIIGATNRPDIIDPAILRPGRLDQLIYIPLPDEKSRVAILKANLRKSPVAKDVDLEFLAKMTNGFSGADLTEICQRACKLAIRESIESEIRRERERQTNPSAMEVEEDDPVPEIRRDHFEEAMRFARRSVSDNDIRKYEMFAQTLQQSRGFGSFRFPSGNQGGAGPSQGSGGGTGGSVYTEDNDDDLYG
Hits are given with their value; n = inactive; x = not tested or not shown.

SMILES	DTT redox prof	TNAP inh noacc	TNAP inh hi DEA	TNAP act hiacc	G6PDH CS	p97 inhibitor
Cc1cccnc1Nc1nc(-c2ccccn2)cs1	n	n	n	n	53	n
COc1ccc(CNC(=O)c2cc3c(=O)n4ccccc4nc3n(Cc3ccco3)c2=N)cc1	n	x	x	x	x	35
COc1cc(/C=N/NC(=O)c2cc(-c3cccn3C)n[nH]2)cc(OC)c1OC	n	91	n	n	n	n
COC(=O)c1c(N)sc(Cc2ccccc2)c1C	n	n	n	n	n	n
CCCn1c(CNc2ccccc2O)nc2ccccc21	n	n	n	n	62	n
C#CCOCCOCCOCCNc1nc(N2CCN(C(=O)[C@H]([C@@H](C)CC)n3cc([C@@H](N)Cc4ccc(O)cc4)nn3)CC2)nc(N2CCN(C(=O)[C@H](Cc3cc4ccccc4[nH]3)n3cc([C@@H](N)C(C)CC)nn3)CC2)n1 (stereo partly drawn)	n	n	n	n	n	n
O=C(Nc1ccc(CN2CCCCC2)cc1)Nc1ccc(Br)cc1Cl	n	n	n	n	n	n
O=C(C[n+]1ccc(C(=O)N/N=C/c2ccc(O)cc2)cc1)c1ccccc1	n	51	n	n	n	n
O=C(C1CCCN(S(=O)(=O)c2ccccc2[N+](=O)[O-])C1)N1CCCC1 (stereo not drawn)	n	n	n	n	n	n
O=C(CNC(c1ccccc1)c1ccccc1)Nc1cc([N+](=O)[O-])ccc1Cl	n	n	n	n	n	n
O=S(=O)(/N=C/c1c(O)ccc2ccccc12)c1cccs1	n	n	n	n	57.3	n
CCS(=O)(=O)CCSc1nc2ccccc2s1	n	n	n	n	n	n
O=C(CC1Nc2cccc3cccc(c23)NC1=O)Nc1ccccc1 (stereo not drawn)	n	n	n	n	n	n
O=C(NCCCn1ccnc1)/C(=C\c1cccs1)NC(=O)c1cccs1	n	n	n	n	n	n
CCOC(=O)NNc1ccc2nonc2c1[N+](=O)[O-]	x	x	x	x	x	21
Nc1cc(N)c(OCC(F)(F)F)cc1OCC(F)(F)F	n	n	n	n	51.0	18.9
CCOc1cc(C(c2c(C)[nH][nH]c2=O)c2c(C)[nH][nH]c2=O)ccc1OS(=O)(=O)c1ccc(C)cc1	n	n	52	n	n	n
N#CC1=C(N)Oc2n[nH]c(-c3cccs3)c2C1C1C=CCCC1 (stereo not drawn)	n	54	n	n	n	n
Cc1oc2cc(OC(C)C(=O)O)ccc2c(=O)c1Oc1ccccc1 (stereo not drawn)	n	n	n	n	n	n
COc1cc(/C=C/C(=O)c2ccc(C)c([N+](=O)[O-])c2)cc(OC)c1O	n	n	59	n	n	n
Cc1ccccc1N=Cc1cccc(O)c1O	n	n	n	n	52	n
CCOC(=O)N1CCN(C(=O)CCl)CC1	n	n	n	n	n	n
CCCNC(=O)COC(=O)CCC(=O)c1cccs1	n	n	n	n	n	n
CC(=O)c1c(-c2ccc(C)cc2)nc2c3ccccc3ccn12	n	n	n	n	n	n
CC(C)n1c(-c2ccccc2F)n[nH]c1=S	n	69	n	n	n	n
SMILES	DTT redox prof	TNAP inh noacc	TNAP inh hi DEA	TNAP act hiacc	G6PDH CS	p97 inhibitor
CSCCC(C(=O)Nc1ccc2c(c1)OCO2)N1C(=O)c2ccccc2C1=O (stereo not drawn)	n	n	n	n	n	n
O=C(O)CCN1C(=O)CC(N2C(=O)/C(=C/c3ccc(Cl)cc3)SC2=S)C1=O (stereo not drawn)	n	64	n	n	n	n
CCCN1C(=O)/C(=C/c2c(N3CCNC(=O)C3CC(=O)OC)nc3c(C)cccn3c2=O)SC1=S (stereo not drawn)	x	x	x	x	x	15
O=S(=O)(O/N=C1\CCCc2ccccc21)c1ccccc1	n	n	n	n	n	n
COc1cccc(/C=N/NC(=O)c2cc(-c3cccn3C)n[nH]2)c1O	n	n	n	n	n	n
CSc1nc(-c2ccccc2)nn1C(=O)c1ccccc1	n	56	n	n	n	n
c1cncc(CNc2c3c(nc4nnnn24)CCCC3)c1	n	n	n	n	n	n
Cc1ccc(N2C(=O)c3ccc(C(=O)N4CCN(c5cccc(C)c5C)CC4)cc3C2=O)cc1	n	n	n	n	n	n
O=C1C(Nc2ccccc2)=C(N2CCCCC2)C(=O)c2ccccc21	n	n	n	n	57.2	n
O=C(c1cc(-c2ccccc2)n[nH]1)N1CCc2c([nH]c3ccccc23)C1c1ccccn1 (stereo not drawn)	n	62	n	n	n	n
Cc1ccc(NC(=S)N2CCOCC2)cc1	n	n	n	n	n	n
O=C(CC(c1ccccc1)c1ccccc1O)NCc1ccccc1Cl (stereo not drawn)	n	n	n	n	n	n
CC(C)(C)c1ccc(NC(=O)COC(=O)c2ccc(NS(=O)(=O)c3ccc(F)c(F)c3)cc2)cc1	n	n	n	n	n	n
CN(Cc1nc(Cc2ccccc2F)no1)Cc1cccc2ncccc12	n	n	n	n	51	n
COc1ccc(C(=O)c2c(C(F)(F)F)oc3c2C(=O)c2ccccc2C3=O)cc1	n	n	n	n	54	n
Cc1cc(SCC(=O)N/N=C/c2ccc(O)c(O)c2)c(C)cc1Br	n	50	n	n	n	n
O=S(=O)(c1ccc(Cl)c(Cl)c1)c1snnc1-c1ccccc1	n	n	n	n	n	23
CCc1ccccc1NC(=O)C1C(c2ccccc2)C1(Cl)Cl (stereo not drawn)	n	n	n	n	n	n
COc1ccc(C=C2C(=O)c3ccccc3C2=O)cc1O	n	n	53	n	n	n
COc1cccc2c(SCC(=O)N/N=C/c3ccc(O)c(O)c3)cc(C)nc12	n	72	n	n	n	n
O=C(/C=C/c1ccc(O)cc1)c1ccccc1	x	x	x	x	x	n
Cc1[nH]nc2c1/C(=N\O)CC(C)(C)C2	n	n	n	n	n	n
CC1C(=O)NN=C1C(=O)N/N=C\c1ccc(O)cc1O (stereo not drawn)	n	72	n	n	n	n
Cc1n[nH]c(C)c1S(=O)(=O)N1CCN(C(=O)c2ccco2)CC1	n	60	n	n	n	n
COc1ccc2nc(C)cc(SCC(=O)N/N=C/c3ccc(O)c(O)c3)c2c1	n	76	n	n	n	n
CC(C)CN(C(=O)COC(=O)c1cc2ccccc2oc1=O)C1CCS(=O)(=O)C1 (stereo not drawn)	n	n	n	n	n	n
CCCSc1n[nH]c(NC(C)=O)n1	n	96	n	n	n	n
Cc1ccc2cc(/C=N/NC(=O)CN3CCCCC3)c(Cl)nc2c1	n	n	n	n	n	n
O=c1c2ccccc2cnn1Cc1n[nH]c(=S)n1-c1cc(Cl)cc(Cl)c1	n	61	n	n	n	n

Screening results as filed in PubChem BioAssay.
